Each structure is given as a SMILES string. The source made the active and inactive calls. No cut-off for these calls is given here.

For series [1], the system named is MCF7. Kind of series: Induction of apoptosis in human MCF7 assessed as late apoptotic cells at 10 mM after 10 hrs by FITC-annexin V/propidium iodide staining-based flow cytometric analysis (reference value: 1.95%). It is filed as functional. On the technique in general: Flow cytometry measures light scatter and fluorescence of single cells or particles in a stream.

The target of series [2] is T1, [Pyruvate dehydrogenase (acetyl-transferring)] kinase isozyme 1, mitochondrial (Homo sapiens, UniProt Q15118). The settings on record: MCF7, 10 mM.
The test system of series [3] is MCF7. Put plainly: Cytotoxicity against human MCF7 cells assessed as growth inhibition after 72 hrs by MTT assay. It is filed as functional, cell-based. The settings on record: MCF7, 72 h. A general note: Tetrazolium assays rely on reduction of a dye to a coloured formazan, in cell work by metabolically active cells.
The target in series [4] is T1, [Pyruvate dehydrogenase (acetyl-transferring)] kinase isozyme 1, mitochondrial. The settings on record: MCF7, 10 mM. This is another data set of the same source.
Series [5] relates to MCF7. Kind of series: Induction of apoptosis in human MCF7 assessed as viable cells at 10 mM after 10 hrs by FITC-annexin V/propidium iodide staining-based flow cytometric analysis (reference value: 93.8%). It is filed as functional. Conditions: MCF7, 10 h, read-out: Activity.
Series [6] has as its system A549. Kind of series: Cytotoxicity against human A549 cells assessed as growth inhibition after 72 hrs by MTT assay. In kind it is functional, cell-based. Conditions: A549, 72 h.
The target in series [7] is T1, [Pyruvate dehydrogenase (acetyl-transferring)] kinase isozyme 1, mitochondrial. The settings on record: MCF7, 10 mM. The source holds these as a separate data set.
In series [8] the test system is MCF7. Kind of series: Reversal of hyperpolarized mitochondrial membrane potential in human MCF7 cells assessed as cells with vital and intact mitochondrial membranes at 10 mM after 12 hrs by JC1 staining-based flow cytometric analysis. It is filed as functional. The procedure, abridged: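 MCF-7 treated 12 h, then stained with JC-1. Mitochondrial potential read as the ratio of green J-monomer to red J-aggregate fluorescence, where a higher ratio marks depolarization. P < 0.05 computed against the […] DCA-treated group.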

For series [9], the system named is MCF7. Put plainly: Reversal of hyperpolarized mitochondrial membrane potential in human MCF7 cells assessed as cells with vital and intact mitochondrial membranes at 20 uM after 12 hrs by JC1 staining-based flow cytometric analysis. It is filed as functional. The procedure, abridged: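 MCF-7 cells treated 12 h (5, 10 or 20 µM), then stained with JC-1. Depolarization read as the ratio of green J-monomer to red J-aggregate fluorescence.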

For series [10], the system named is MCF7. Kind of series: Induction of apoptosis in human MCF7 assessed as early apoptotic cells at 10 mM after 10 hrs by FITC-annexin V/propidium iodide staining-based flow cytometric analysis (reference value: 2.38%). It is filed as functional.
In series [11] the target is T1, [Pyruvate dehydrogenase (acetyl-transferring)] kinase isozyme 1, mitochondrial. Conditions: MCF7, 10 mM. This is another data set of the same source.
Series [12] is described as follows: Cytotoxicity against human MCF10A cells assessed as growth inhibition at 10 mM after 72 hrs by MTT assay relative to control. It is filed as cell-based, MCF-10A. Conditions: read-out: GI.
For series [13], the species on record is Sus scrofa. Put plainly: Activation of pig heart PDC assessed as production of NADH at 10 mM in presence of ATP. The gist of the method: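 Pig PDC with its intrinsic PDKs preincubated 40 min at 37 °C at 80 µg/ml in Mops buffer pH 7.20 with acetyl-CoA, NADH, NaF. Kinase step run 3 min at 37 °C after 2.2-fold dilution into buffer with 55 µM ADP and 100 µM ATP, stopped with ADP/pyruvate. Residual PDC activity read as NADH at 340 nm in Tris pH 7.8 with NAD+, pyruvate, CoA, thiamine pyrophosphate.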

For series [14], the system named is MCF7. Kind of series: Induction of apoptosis in human MCF7 assessed as necrotic cells at 10 mM after 10 hrs by FITC-annexin V/propidium iodide staining-based flow cytometric analysis (reference value: 1.86%). In kind it is functional.
The nature of series [15]: Cytotoxicity against human MCF10A cells assessed as growth inhibition at 20 uM after 72 hrs by MTT assay relative to control. In kind it is cell-based, MCF-10A. The settings on record: read-out: GI.
In series [16] the target is T1, [Pyruvate dehydrogenase (acetyl-transferring)] kinase isozyme 1, mitochondrial. Conditions: MCF7, 10 mM. This is another data set of the same source.
Series [17] has as its system MCF7. Kind of series: Induction of apoptosis in human MCF7 assessed as viable cells at 20 uM after 10 hrs by FITC-annexin V/propidium iodide staining-based flow cytometric analysis (reference value: 93.8%). It is filed as functional. Conditions: MCF7, 10 h, read-out: Activity.
Series [18] has as its system A549. Put plainly: Cytotoxicity against human A549 cells assessed as growth inhibition at 40 uM after 72 hrs by MTT assay relative to control. It is filed as functional, cell-based.
Series [19] is described as follows: Cytotoxicity against human MCF10A cells assessed as growth inhibition at 40 uM after 72 hrs by MTT assay relative to control. It is filed as cell-based, MCF-10A. The settings on record: read-out: GI.
Series [20] concerns the target T1, [Pyruvate dehydrogenase (acetyl-transferring)] kinase isozyme 1, mitochondrial. Kind of series: Inhibition of recombinant N-terminal 6xHis-SUMO-tagged human PDK1 (29 to 436 residues) expressed in Escherichia coli BL-21 assessed as suppression of PDC phosphorylation at S293 at 50 uM after 30 mins by Western blot method. On the technique in general: A western blot detects proteins with antibodies after separation by electrophoresis.

The nature of series [21]: Cytotoxicity against human MCF10A cells assessed as growth inhibition at 10 uM after 72 hrs by MTT assay relative to control. In kind it is cell-based, MCF-10A. Conditions: read-out: GI.
Series [22] concerns the target T1, [Pyruvate dehydrogenase (acetyl-transferring)] kinase isozyme 1, mitochondrial. Kind of series: Inhibition of PDK1 in human MCF7 cells assessed as increase in oxygen consumption rate at 20 uM after 12 hrs. It is filed as cell-based. The gist of the method: (§1)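 MCF-7 cells at 2.7×10⁴ cells/well in XF24 plates, attached, then grown 24 h at 37 °C in 5% CO2. Treated 12 h at 5, 10 or 20 µM, rinsed into glycolysis stress-test medium and held 1 h at 37 °C without CO2. OCR, ECAR and PPR then measured on a Seahorse XFe24 analyser. Significance P < 0.05 versus untreated control.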

The subject of series [23] is MCF7. Kind of series: Induction of apoptosis in human MCF7 assessed as necrotic cells at 20 uM after 10 hrs by FITC-annexin V/propidium iodide staining-based flow cytometric analysis (reference value: 1.86%). It is filed as functional.
In series [24] the target is T1, [Pyruvate dehydrogenase (acetyl-transferring)] kinase isozyme 1, mitochondrial. Put plainly: Inhibition of recombinant N-terminal 6xHis-SUMO-tagged human PDK1 (29 to 436 residues) expressed in Escherichia coli BL-21 assessed as phosphorylation of RYHGHSMSDP at 50 uM after 30 mins by Kinase-Glo luminescent assay.
The target is the same in series [25]. Put plainly: Inhibition of recombinant N-terminal 6xHis-SUMO-tagged human PDK1 (29 to 436 residues) expressed in Escherichia coli BL-21 assessed as activation of PDC at 50 uM.
The test system of series [26] is MCF7. Put plainly: Cytotoxicity against human MCF7 cells assessed as growth inhibition at 40 uM after 72 hrs by MTT assay relative to control. In kind it is functional, cell-based.
The subject of series [27] is MCF7. Put plainly: Induction of apoptosis in human MCF7 assessed as late apoptotic cells at 20 uM after 10 hrs by FITC-annexin V/propidium iodide staining-based flow cytometric analysis (reference value: 1.95%). In kind it is functional.
The test system of series [28] is MCF7. Put plainly: Induction of mitochondrial membrane potential depolarization in human MCF7 cells at 60 uM after 12 hrs by TMRM staining-based assay. It is filed as functional, cell-based.
In series [29] the test system is A549. Kind of series: Cytotoxicity against human A549 cells assessed as growth inhibition at 40 uM after 72 hrs by IncuCyte Zoom live cells imaging method. It is filed as functional, cell-based.
Series [30] addresses T1, [Pyruvate dehydrogenase (acetyl-transferring)] kinase isozyme 1, mitochondrial. Kind of series: Inhibition of PDK1 in human MCF7 cells assessed as decrease in extracellular acidification rate at 20 uM after 12 hrs. In kind it is cell-based. The procedure, abridged:
as §1

For series [31] the target is unchanged. Kind of series: Inhibition of PDK1 in human MCF7 cells assessed as increase in ratio of oxygen consumption rate to extracellular acidification rate at 20 uM after 12 hrs. In kind it is cell-based. The gist of the method:
as §1

For series [32], the species on record is Sus scrofa. Put plainly: Activation of pig heart PDC assessed as production of NADH at 50 uM in presence of ATP. The procedure, abridged: (§2)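 Pig heart PDC (80 µg/ml, carrying intrinsic PDK activity) preincubated 40 min at 37 °C in Mops pH 7.20 buffer with NaF, acetyl-CoA, NADH and DTT. Kinase step 3 min at 37 °C with 55 µM ADP and 100 µM ATP, or no ATP. Stopped with ADP/pyruvate. Residual PDC activity then read as NADH formation at 340 nm, 37 °C, in Tris pH 7.8 with TPP, NAD+, pyruvate and CoA.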

The target of series [33] is T1, [Pyruvate dehydrogenase (acetyl-transferring)] kinase isozyme 1, mitochondrial. Kind of series: Inhibition of PDK1 in human MCF7 cells assessed as decrease in proton production rate at 20 uM after 12 hrs. In kind it is cell-based. The procedure, abridged: as §1
The species named for series [34] is Sus scrofa. Kind of series: Activation of pig heart PDC assessed as production of NADH at 50 uM in absence of ATP. The procedure, abridged: as §2
Series [35] concerns the target T1, [Pyruvate dehydrogenase (acetyl-transferring)] kinase isozyme 1, mitochondrial. Kind of series: Inhibition of PDK1 in human MCF7 cells assessed as decrease in lactate production at 20 uM after 12 hrs.
In series [36] the test system is MCF7. Put plainly: Induction of apoptosis in human MCF7 assessed as early apoptotic cells at 20 uM after 10 hrs by FITC-annexin V/propidium iodide staining-based flow cytometric analysis (reference value: 2.38%). It is filed as functional.
For series [37], the system named is MCF7. Kind of series: Cytotoxicity against human MCF7 cells assessed as growth inhibition at 40 uM after 72 hrs by IncuCyte Zoom live cells imaging method. In kind it is functional, cell-based.

Turning to `O=C([O-])C(Cl)Cl.[Na+]` [SODIUM DICHLOROACETATE], the Activity in the series with MCF7 [1] is on record as 9.94%; in the series on MCF7 [8] it was 69%; with MCF7 [9], 77.7%; in the series on MCF7 [10] it was 3.64%; in the series on MCF7 [14], 3.09%. In addition, the inhibition entry in [2], in series [4], in series [7], in series [11] and in series [16] was “Active” in each case. For the same compound, the IC50 – broadly, the point on the concentration scale where inhibition reaches its midpoint – with MCF7 [3] turned out to be 12400 µM; with A549 [6], 23600 µM. Also, the viability at 10000 µM in the series on MCF7 [5] worked out at 83.3%. The inhibition at 72 h, 10000 µM in series [12] was 41.1%. Also, the outcome in the series listed under Sus scrofa [13] was Active. Also, in series [15], the inhibition at 72 h, 20 µM was determined as 3.42%.

Turning to `Cc1nc(Cl)c(NC(=O)C(Cl)Cl)c(Cl)n1`, the viability at 20 µM with MCF7 [17] worked out at 83%. In addition, the “growth inhibition (GI)” value in the series on A549 [18], in the series on MCF7 [26] and in the series on A549 [29] was “Active” in each case. Moreover, in series [19], the inhibition at 72 h, 40 µM is 41.6%. For the same compound, the values for the IC50 in the series with MCF7 [3] and with A549 [6] were 22.9 µM and 26 µM, respectively. Besides, the inhibition entry in series [20], in series [22], in series [24], in series [25], in series [30] and in series [31] was “Active” throughout. Moreover, the inhibition result in [33] and in [35] was “Active” each time. The inhibition at 72 h, 10 µM in series [21] is 7.57%. Moreover, the Activity was 2.7% in the series with MCF7 [23], 9.87% in the series with MCF7 [27], 68.6% in the series with MCF7 [9] and 4.43% in the series with MCF7 [36]. Moreover, the result in the series on MCF7 [28] and in the series filed under Sus scrofa [34] was Active. Also, the result in the series listed under Sus scrofa [32] was inactive.

Regarding `O=C(Nc1c(Cl)ncnc1Cl)C(Cl)Cl`, the viability at 20 µM in the series with MCF7 [17] was determined as 80.7%. In addition, the “growth inhibition (GI)” value in the series on A549 [18], with MCF7 [37] and in the series with MCF7 [26] was “Active” in each case. The inhibition at 72 h, 40 µM in [19] stood at 42.4%. In addition, the results for the IC50 with MCF7 [3] and in the series with A549 [6] were 19.3 µM and 28.4 µM, respectively. The inhibition entry in series [20], in series [22], in [24], in [25], in series [30] and in series [31] was “Active” in each case. For the same compound, the inhibition result in series [33] and in [35] was “Active” each time. For the same compound, the inhibition at 72 h, 10 µM in series [21] was 4.91%. Further, the Activity is given as 3.91% with MCF7 [23], 10.6% in the series on MCF7 [27], 60.1% in the series with MCF7 [9] and 4.84% in the series with MCF7 [36]. The result in the series on MCF7 [28] and in the series filed under Sus scrofa [34] was Active. Besides, in the series filed under Sus scrofa [32], the outcome was inactive.

For the origin of these results see ChEMBL document CHEMBL3813671, “Unexpected Discovery of Dichloroacetate Derived Adenosine Triphosphate Competitors Targeting Pyruvate Dehydrogenase Kinase To Inhibit Cancer Proliferation” (J Med Chem, 2016).
